From publication PMC7271564 (Haematologica, 2019)
“Also recorded” adds a separate entry of the source.

Tests used:
CD138+CD38- plasma cells = assay: HTFC drug sensitivity assay, plasma cell subset; assay type: cell-based, human; conditions: CD138+CD38- plasma cells compared to CD138+CD38+ or other cells, MM samples
In short: (§1)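 Cohort I comprised 16 samples: 3 healthy PB, 3 AML and 10 MM. Samples were tested in 96-well plates against six compounds by no-wash high-throughput flow cytometry (iQue Screener PLUS). Two antibody panels defined up to ten subsets, including CD138+CD38± plasma cells and CD34+CD38± progenitors. Per-population cell counts gave dose–response curves, from which DSS and IC50 were derived. Results were shown as mean±SEM per disease group.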

monocytes (CD14+) = assay: HTFC drug sensitivity assay, monocytes; assay type: cell-based, human; conditions: for response of monocytes, in words: mean of 16 samples (3 healthy, 3 AML, 10 MM), Cohort I
In short: (§2)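 Three healthy PB samples were screened ex vivo with 71 compounds at 5 concentrations in 384-well plates. The assay was a no-wash multiplexed flow cytometry run on an iQue Screener PLUS. Six subsets were gated by surface antigen: CD19+, CD56+, CD3+CD4+, CD3+CD8+, CD3+CD56+ and CD14+. Cell counts per subset gave dose–response curves, and DSS was derived from these.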

CD19+/B cells = assay: High throughput no-wash flow cytometry; assay type: cell-based, human; conditions: for sensitivity compared to other cell types, in words: B cells, three healthy PB samples, 71-drug screen
CD56+/NK cells = assay: HTFC drug sensitivity assay, NK cells; assay type: cell-based, human; conditions: for sensitivity compared to other cell types, in words: NK cells, three healthy PB samples, 71-drug screen
In short: as §2

CD34+CD38- cells (HSC) = assay: HTFC drug sensitivity assay, hematopoietic stem cells; assay type: cell-based, human; conditions: CD34+CD38- cells from healthy donors (BM, n=2)
[1] = system: CD34+CD38+ cells (CPC/blast); assay: HTFC drug sensitivity assay, progenitor/blast cells; assay type: cell-based; conditions: Homo sapiens
T-cell subsets (CD3+) = assay: HTFC drug sensitivity assay, T-cell subsets; assay type: cell-based, human
In short: as §1

[2] = system: T-cell malignancies (primary samples); assay: CellTiter-Glo viability assay; assay type: cell-based, human; conditions: similar to healthy T cells
In short: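 Primary BM aspirates from leukemia patients (Cohort III, n=281 total), with T-PLL samples tested as enriched CD8+ cells, were exposed to the drug panel. The endpoint was CellTiter-Glo luminescent viability. Luminescence was fitted to dose–response curves, from which a drug sensitivity score (DSS) was calculated. Comparison was against bead-enriched healthy BM CD3+ cells.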

Structure (SMILES): CC(C)C[C@H](NC(=O)[C@H](Cc1ccccc1)NC(=O)c1cnccn1)B(O)O [bortezomib]
- ex vivo response, in words (CD138+CD38- plasma cells): resistant

Structure (SMILES): Cc1nc(Nc2ncc(C(=O)Nc3c(C)cccc3Cl)s2)cc(N2CCN(CCO)CC2)n1 [dasatinib]
- drug response profile (DSS clustering), in words (monocytes (CD14+); monocytes, three healthy PB samples, 71-drug screen): selective sensitivity

Structure (SMILES): C[C@@H]1C[C@H]2[C@@H]3CCC4=CC(=O)C=C[C@]4(C)[C@@]3(F)[C@@H](O)C[C@]2(C)[C@@]1(O)C(=O)CO [dexamethasone]
- sensitivity compared to other cell types, in words (CD19+/B cells): higher sensitivity
- effect on cell count, in words (CD19+/B cells; CD19+ cells, Cohort I samples): depleted
- effect on cell count, in words (CD56+/NK cells; CD56+ cells, Cohort I samples): depleted
- sensitivity compared to other cell types, in words (CD56+/NK cells): higher sensitivity
- effect on CD14+ cell count, in words (monocytes (CD14+); Cohort I samples): dose-dependent increase
- response of monocytes, in words (monocytes (CD14+)): resistant

Structure (SMILES): CO[C@@H]1[C@H](N(C)C(=O)c2ccccc2)C[C@H]2O[C@]1(C)n1c3ccccc3c3c4c(c5c6ccccc6n2c5c31)C(=O)NC4 [midostaurin]
- sensitivity compared to other cell types, in words (CD19+/B cells): higher sensitivity
- sensitivity compared to other cell types, in words (CD56+/NK cells): higher sensitivity
- sensitivity, in words (CD34+CD38- cells (HSC)): insensitive; also recorded: no effect
- IC50 [1]: 0.016 µM

Structure (SMILES): CC1(C)CCC(c2ccc(Cl)cc2)=C(CN2CCN(c3ccc(C(=O)NS(=O)(=O)c4ccc(N[C@H](CCN5CCOCC5)CSc5ccccc5)c(S(=O)(=O)C(F)(F)F)c4)cc3)CC2)C1 [navitoclax]
- response of monocytes, in words (monocytes (CD14+)): resistant

Structure (SMILES): COc1ncc(-c2ccc3nccc(-c4ccnnc4)c3c2)cc1NS(=O)(=O)c1ccc(F)cc1F [omipalisib]
- sensitivity, in words (T-cell subsets (CD3+); T-cell subsets, Cohort I samples): insensitive
- effect on CD3+ cell count, in words (T-cell subsets (CD3+); at concentrations of 10 and 100 nM): increase
- response (DSS), in words [2]: no response

Structure (SMILES): CC1(C)CCC(CN2CCN(c3ccc(C(=O)NS(=O)(=O)c4ccc(NCC5CCOCC5)c([N+](=O)[O-])c4)c(Oc4cnc5[nH]ccc5c4)c3)CC2)=C(c2ccc(Cl)cc2)C1 [venetoclax]
- sensitivity compared to other cell types, in words (CD19+/B cells): higher sensitivity
- sensitivity compared to other cell types, in words (CD56+/NK cells): higher sensitivity
- response of monocytes, in words (monocytes (CD14+)): resistant
